From ChEMBL document CHEMBL5532692, “Structure-based virtual screening of unbiased and RNA-focused libraries to identify new ligands for the HCV IRES model system” (RSC Med Chem, 2024)
pEC50, pKd: −log10 of the molar value.

The compounds below were run against Internal ribosome entry site (IRES) (assay: Binding affinity to HCV IRES subdomain IIa RNA assessed as reduction in FRET signal by FRET assay). Settings: not given.
Format: nucleic-acid assay, Hepacivirus hominis
Outline: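 Two-stranded HCV IRES IIa RNA, 5'-Cy3 on one strand and 5'-Cy5 on the other, annealed at 75 °C then cooled to room temperature for at least 20 min in 10 mM HEPES pH 7.0, 2 mM MgCl2. RNA at 100 nM with compound; excitation 480 nm, Cy5 emission 670 nm. Dose–response 1 mM to 100 nM in 3.16-fold steps, 2% DMSO final. EC50 from at least triplicates.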

pEC50	SMILES
≤ 3.00	NC1=NC(c2cn[nH]c2-c2cccc(O)c2)n2c(nc3ccccc32)N1 (stereo unspecified)

Each compound was assayed against Internal ribosome entry site (IRES) (assay: Binding affinity to HCV IRES subdomain IIa RNA assessed as dissociation constant by MST assay). Settings: not given.
Format: nucleic-acid assay, Hepacivirus hominis
Outline: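 Same two-stranded IIa RNA, Cy5-labelled, annealed at 75 °C then cooled to room temperature for at least 20 min in 10 mM HEPES pH 7.0, 2 mM MgCl2. Used at 30 nM with compound from 1 mM (or 316/100 μM if solubility-limited) to 0.01 μM in 3.16-fold steps, 2% DMSO final. Thermophoresis read after 18 s laser on-time. KD from triplicates.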

SMILES	pKd
CC(C)NCC(O)COc1ccc2[nH]cc(CCN)c2c1 (stereo unspecified)	3.87
N=C(N)NC(=O)c1nc(Cl)c(N)nc1N [AMILORIDE]	≤ 4.00

Continued, values first:

pKd	SMILES
3.72	CCOc1ccc2c(C)nc(NC(=N)N)nc2c1
≤ 4.00	NC1=NC(c2cn[nH]c2-c2cccc(O)c2)n2c(nc3ccccc32)N1 (stereo unspecified)
≤ 4.30	Nc1cc(-c2ccc3[nH]ncc3c2)c2cc[nH]c2n1
3.87	COc1ccc2c(C)nc(NC(=N)N)nc2c1
4.06	CNC(=N)Nc1nc(C)c2ccc(OC)cc2n1

The compounds below were run on Internal ribosome entry site (IRES) (assay: Binding affinity to HCV IRES subdomain IIa RNA). Settings: Hepacivirus hominis; dose 0.001-1000 µM.

Activity	SMILES
Dose-Dependent Effect	NC1=Nc2nc3ccccc3n2C(C2CC2)N1 (stereo unspecified)
Dose-Dependent Effect	NC1=NC(c2ccccc2)n2c(nc3ccccc32)N1 (stereo unspecified)
Dose-Dependent Effect	COc1cccc(C2NC(N)=Nc3nc4ccccc4n32)c1 (stereo unspecified)
